In brackets after ≈: the same amount, converted by molar mass. Where only a bound is given, the exact number is not on record here.

Series [1] concerns the target T1, Peroxisome proliferator-activated receptor gamma (Homo sapiens, UniProt P37231).
T1 sequence (P37231 whole entry): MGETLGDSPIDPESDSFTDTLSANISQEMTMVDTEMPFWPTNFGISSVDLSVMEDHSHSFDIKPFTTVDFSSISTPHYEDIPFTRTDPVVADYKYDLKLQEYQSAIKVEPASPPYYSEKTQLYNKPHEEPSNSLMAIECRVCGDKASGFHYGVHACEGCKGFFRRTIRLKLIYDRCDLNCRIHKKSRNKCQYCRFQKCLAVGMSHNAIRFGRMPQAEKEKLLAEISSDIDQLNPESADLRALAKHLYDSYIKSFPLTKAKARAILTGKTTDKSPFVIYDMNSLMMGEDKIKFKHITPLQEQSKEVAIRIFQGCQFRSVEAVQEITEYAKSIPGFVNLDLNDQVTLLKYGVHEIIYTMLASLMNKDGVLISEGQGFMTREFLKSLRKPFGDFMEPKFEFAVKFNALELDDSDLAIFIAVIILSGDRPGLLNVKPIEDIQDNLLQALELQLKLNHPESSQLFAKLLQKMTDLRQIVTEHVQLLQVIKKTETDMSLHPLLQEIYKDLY
The experiment in a line: Binding affinity against peroxisome proliferator activated receptor gamma (PPAR-gamma).

In series [2] the target is T1, Peroxisome proliferator-activated receptor gamma. Nature of the series: in vitro agonist activity against peroxisome proliferator activated receptor-gamma (PPAR-gamma), using alkaline phosphatase activity transactivator assay. The format is functional.
Series [3] is described as follows: Solubility in simulated gastric fluid. The class given is physicochemical. To be noted: read-out: S. Put shortly:
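Solubility in simulated gastric fluid, pH 1.2, in temperature-controlled shaking water baths. Samples were drawn, passed through a 0.22-µm filter, diluted in water/acetonitrile (60:40), and quantified by HPLC on a phenyl reverse-phase column.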

Series [4] can be described thus: Solubility in phosphate buffer at pH 7.4. The format is physicochemical. Put shortly:
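Solubility in 0.06 M phosphate buffer, pH 7.4, in temperature-controlled shaking water baths. Samples were drawn, passed through a 0.22-µm filter, diluted in water/acetonitrile (60:40), and quantified by HPLC on a phenyl reverse-phase column. Reported in mg/mL.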

The term Ki denotes the dissociation constant of the complex between target and ligand, obtained from inhibition or displacement. Higher therefore signals weaker binding. The EC50 is the concentration at which the effect is half-maximal. Low readings indicate higher potency in that assay, high ones lower potency in that assay. For `Cc1ccc(C(=O)c2ccccc2NC(Cc2ccc(OCCN(C)c3nc4ccccc4o3)cc2)C(=O)O)cc1` (centres undefined), the affinity in series [1], expressed as Ki, was 2.82 nM. In addition, the EC50 in series [2] was 8.51 nM.

With `Cc1oc(-c2ccccc2)nc1CCOc1ccc(CC(Nc2ccccc2C(=O)N(C)C)C(=O)O)cc1` (centres undefined), in series [1], the Ki is 251 nM. This molecule had an EC50 in series [2] of 562 nM.

On to `Cc1oc(-c2ccccc2)nc1CCOc1ccc(CC(Nc2ccccc2C(=O)c2ccc(CO)cc2)C(=O)O)cc1` (centres undefined), for which affinity in series [1] was put at a Ki of 4.17 nM. In addition, the solubility in series [3] was 22 µg/mL (≈ 38.2 µM); in series [4] it was 75 µg/mL (≈ 130 µM). A half-maximal effect in series [2] (EC50) was put at 17.4 nM.

In turn, `Cc1oc(-c2ccccc2)nc1CCOc1ccc(CC(Nc2ccccc2C(=O)c2cccc(CO)c2)C(=O)O)cc1` (centres undefined) had a Ki in series [1] of 3.39 nM. This molecule gave an EC50 in series [2] of 24.5 nM. The solubility in series [4] is 1340 µg/mL (≈ 2320 µM).

The molecule `CN(CCOc1ccc(CC(Nc2ccccc2C(=O)C2CCCCCC2)C(=O)O)cc1)c1nc2ccccc2o1` (centres undefined) had a Ki in series [1] of 39.8 nM. The molecule also gave an EC50 in series [2] of 7.76 nM.

`CN(CCOc1ccc(CC(Nc2sccc2C(=O)c2ccccc2)C(=O)O)cc1)c1nc2ccccc2o1` (centres undefined): the affinity in series [1] corresponds to a Ki of 23.4 nM. For the same molecule, the EC50 in series [2] was 38 nM.

The molecule `COc1ccccc1C(=O)c1ccccc1NC(Cc1ccc(OCCN(C)c2nc3ccccc3o2)cc1)C(=O)O` (centres undefined) had an EC50 in series [2] of 38 nM. This lies in the double-digit nanomolar range.

As to `Cc1oc(-c2ccccc2)nc1CCOc1ccc(CC(Nc2ccccc2C(=O)c2cccc(CN(C)C)c2)C(=O)O)cc1` (centres undefined), the solubility in series [3] and in series [4] was 9 µg/mL (≈ 14.9 µM) throughout. In addition, in series [2], the EC50 is 417 nM.

Regarding `CN(CCOc1ccc(C[C@@H](Nc2ccccc2C(=O)C2CCCCC2)C(=O)O)cc1)c1nc2ccccc2o1`, in series [1], the Ki is 1550 nM. The molecule further showed an EC50 in series [2] above 10000 nM.

In the case of `CN(CCOc1ccc(CC(Nc2ccccc2C(=O)c2ccsc2)C(=O)O)cc1)c1nc2ccccc2o1` (centres undefined), the Ki in series [1] was 2.34 nM. Moreover, in series [2], it took 63.1 nM to reach a half-maximal effect (EC50).

For the molecule `COc1ccc(C(=O)c2ccccc2NC(Cc2ccc(OCCN(C)c3nc4ccccc4o3)cc2)C(=O)O)cc1` (centres undefined), the Ki in series [1] is 5.62 nM. In addition, the EC50 in series [2] is 32.4 nM.

Consider `CN(CCOc1ccc(CC(Nc2ccccc2C(=O)c2ccc(OCc3ccccc3)cc2)C(=O)O)cc1)c1nc2ccccc2o1` (centres undefined), for which, in series [1], the affinity, expressed as Ki, was 66.1 nM. In series [2], a half-maximal response (EC50) required 759 nM.

The molecule `Cc1cccc(C(=O)c2ccccc2NC(Cc2ccc(OCCN(C)c3nc4ccccc4o3)cc2)C(=O)O)c1` (centres undefined) gave a Ki in series [1] of 2.69 nM. In series [2], this molecule gave an EC50 of 16.6 nM.

As to `CN(CCOc1ccc(CC(Nc2ccccc2C(=O)c2cccs2)C(=O)O)cc1)c1nc2ccccc2o1` (centres undefined), in series [1], the Ki is 2.75 nM. The response in series [2] was half-maximal at 45.7 nM (EC50).

`CN(CCOc1ccc(CC(Nc2ccccc2C(=O)c2ccccc2C(F)(F)F)C(=O)O)cc1)c1nc2ccccc2o1` (centres undefined) had a Ki in series [1] of 2.69 nM. In series [2], this molecule showed a half-maximal effective concentration (EC50) of 39.8 nM.

For `CCOC(=O)c1ccccc1NC(Cc1ccc(OCCc2nc(-c3ccccc3)oc2C)cc1)C(=O)O` (centres undefined), the Ki in series [1] was 3.02 nM. This molecule gave an EC50 in series [2] of 0.912 nM.

As to `Cc1oc(-c2ccccc2)nc1CCOc1ccc(CC(Nc2ccccc2C(=O)c2ccc(C(=O)O)cc2)C(=O)O)cc1` (centres undefined), the Ki in series [1] is 646 nM. The molecule also had an EC50 in series [2] of 7590 nM.

In the case of `CN(CCOc1ccc(CC(Nc2cscc2C(=O)c2ccccc2)C(=O)O)cc1)c1nc2ccccc2o1` (centres undefined), the Ki in series [1] is 2.57 nM. This molecule also gave an EC50 in series [2] of 8.32 nM.

Consider `CCCOC(=O)c1ccccc1NC(Cc1ccc(OCCc2nc(-c3ccccc3)oc2C)cc1)C(=O)O` (centres undefined), for which the affinity in series [1] corresponds to a Ki of 2.4 nM. This molecule also gave an EC50 in series [2] of 0.302 nM.

As for `Cc1oc(-c2ccccc2)nc1CCOc1ccc(CC(Nc2ccccc2C(=O)O)C(=O)O)cc1` (centres undefined), in series [1], the Ki is above 3160 nM. Also, in series [2], the EC50 is 4900 nM.

In series [1], `CN(CCOc1ccc(CC(Nc2ccccc2C(=O)C2CCCC2)C(=O)O)cc1)c1nc2ccccc2o1` (centres undefined) had a Ki of 6.46 nM. Moreover, the EC50 in series [2] was 18.2 nM.

As to `Cc1oc(-c2ccccc2)nc1CCOc1ccc(CC(Nc2ccccc2C(=O)OC(C)C)C(=O)O)cc1` (centres undefined), in series [1], the affinity corresponds to a Ki of 0.977 nM. Also, the EC50 in series [2] is 0.575 nM.

In the case of `Cc1oc(-c2ccccc2)nc1CCOc1ccc(CC(Nc2ccccc2C(=O)c2cccc(N)c2)C(=O)O)cc1` (centres undefined), in series [1], the affinity, expressed as Ki, was 3.24 nM. The solubility in series [3] is 3 µg/mL (≈ 5.34 µM); in series [4], 525 µg/mL (≈ 935 µM). Besides, it took 8.91 nM to reach a half-maximal effect in series [2] (EC50).

`Cc1oc(-c2ccccc2)nc1CCOc1ccc(CC(Nc2ccccc2C(=O)c2cccc(C(=O)O)c2)C(=O)O)cc1` (centres undefined) had a Ki in series [1] of 813 nM. The molecule also had an EC50 in series [2] of 209 nM.

For the molecule `CN(CCOc1ccc(CC(Nc2ccccc2C(=O)c2ccccc2)C(=O)O)cc1)c1nc2ccccc2o1` (centres undefined), in series [1], the Ki was 1.48 nM.

Consider `Cc1oc(-c2ccccc2)nc1CCOc1ccc(CC(Nc2ccccc2C(=O)c2ccncc2)C(=O)O)cc1` (centres undefined), for which the solubility in series [3] was 87 µg/mL (≈ 159 µM); in series [4] it was 1150 µg/mL (≈ 2100 µM). In series [2], this molecule had an EC50 of 0.912 nM.

Regarding `CSc1nc(NC(Cc2ccc(OCCN(C)c3nc4ccccc4o3)cc2)C(=O)O)c(C(=O)c2ccccc2)s1` (centres undefined), affinity in series [1] was put at a Ki of 42.7 nM. It took 4070 nM to reach a half-maximal effect in series [2] (EC50).

`CNC(=O)c1ccccc1NC(Cc1ccc(OCCc2nc(-c3ccccc3)oc2C)cc1)C(=O)O` (centres undefined): the Ki in series [1] was 15.5 nM. The same molecule showed an EC50 in series [2] of 32.4 nM.

Regarding `Cc1oc(-c2ccccc2)nc1CCOc1ccc(CC(Nc2ccccc2C(=O)c2cccnc2)C(=O)O)cc1` (centres undefined), the Ki in series [1] is 0.933 nM. Moreover, the values for the solubility in series [3] and in series [4] were 18 µg/mL (≈ 32.9 µM) and 55 µg/mL (≈ 100 µM), respectively. For the same molecule, a half-maximal effect in series [2] (EC50) was put at 1.48 nM.

`Cc1ccc(NC(Cc2ccc(OCCN(C)c3nc4ccccc4o3)cc2)C(=O)O)c(C(=O)c2ccccc2)c1` (centres undefined): the Ki in series [1] was 13.5 nM. The molecule also showed an EC50 in series [2] of 229 nM.

`Cc1oc(-c2ccccc2)nc1CCOc1ccc(C[C@H](Nc2ccccc2C(=O)C2CCCCC2)C(=O)O)cc1`: it took 0.282 nM to reach a half-maximal effect in series [2] (EC50).

As to `Cc1oc(-c2ccccc2)nc1CCOc1ccc(CC(Nc2ccccc2C(=O)c2ccc(CN(C)C)cc2)C(=O)O)cc1` (centres undefined), in series [1], the affinity, expressed as Ki, was 15.5 nM. For the same molecule, it took 407 nM to reach a half-maximal effect in series [2] (EC50).

The molecule `CN(CCOc1ccc(CC(Nc2ccc(Cl)cc2C(=O)c2ccccc2)C(=O)O)cc1)c1nc2ccccc2o1` (centres undefined) had a Ki in series [1] of 8.71 nM. The EC50 in series [2] is 89.1 nM.

For `CN(CCOc1ccc(C[C@H](Nc2ccccc2C(=O)C2CCCCC2)C(=O)O)cc1)c1nc2ccccc2o1`, the affinity in series [1], expressed as Ki, was 4.07 nM. Also, in series [2], a half-maximal effect (EC50) was put at 2.88 nM.

In turn, `Cc1ccccc1C(=O)c1ccccc1NC(Cc1ccc(OCCN(C)c2nc3ccccc3o2)cc1)C(=O)O` (centres undefined) had an EC50 in series [2] of 9.33 nM. This counts as single-digit nanomolar.

With `Cc1oc(-c2ccccc2)nc1CCOc1ccc(C[C@@H](Nc2ccccc2C(=O)C2CCCCC2)C(=O)O)cc1`, the affinity in series [1], expressed as Ki, was 191 nM. The solubility was 2 µg/mL (≈ 3.62 µM) in series [3] and 52 µg/mL (≈ 94.1 µM) in series [4]. In series [2], this molecule had an EC50 of 15.1 nM.

`CN(CCOc1ccc(CC(Nc2ccncc2C(=O)c2ccccc2)C(=O)O)cc1)c1nc2ccccc2o1` (centres undefined) had a Ki in series [1] of 155 nM. The same molecule had an EC50 in series [2] of 9330 nM.

For `CN(CCOc1ccc(CC(Nc2ccsc2C(=O)c2ccccc2)C(=O)O)cc1)c1nc2ccccc2o1` (centres undefined), in series [1], the Ki was 9.77 nM. In series [2], this molecule gave an EC50 of 12 nM.

In series [1], `CN(CCOc1ccc(CC(Nc2ccccc2C(=O)c2cccc(C(F)(F)F)c2)C(=O)O)cc1)c1nc2ccccc2o1` (centres undefined) gave a Ki of 2.63 nM. Moreover, the EC50 in series [2] is 11.7 nM.

Molecule `COc1cccc(C(=O)c2ccccc2NC(Cc2ccc(OCCN(C)c3nc4ccccc4o3)cc2)C(=O)O)c1` (centres undefined) had a Ki in series [1] of 2.29 nM. Besides, in series [2], the EC50 is 117 nM.

In series [1], `CN(CCOc1ccc(CC(Nc2ccccc2C(=O)c2ccc(C(F)(F)F)cc2)C(=O)O)cc1)c1nc2ccccc2o1` (centres undefined) had a Ki of 5.13 nM. In series [2], this molecule showed an EC50 of 24 nM.

The record behind these values is ChEMBL document CHEMBL1131297, “N-(2-Benzoylphenyl)-L-tyrosine PPARgamma agonists. 3. Structure-activity relationship and optimization of the N-aryl substituent” (J Med Chem, 1998).
